Only some compounds are listed: those with a hit (about 3.5% of all), similar ones and a draw of the others.
RGS4 inh: human RGS4 inhibition; B-score at 10 µM; HEK293 M3R/RGS4 inducible, Fluo-4 calcium flux; hits give high values; triggered by carbachol at its EC20; P49798; 310,000 tested, 0.45% active;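 active = B-score, a plate-corrected calcium signal, over three deviations above library mean, with baseline fluorescence within five deviations of library mean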;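 note: RGS4 expression induced by doxycycline in cells with stable M3 receptor; B-score is computed from the integrated fluorescence ratio over baseline after carbachol; higher B-score means a larger calcium signal and so more RGS4 inhibition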
Target sequence (P49798 whole entry, looked up): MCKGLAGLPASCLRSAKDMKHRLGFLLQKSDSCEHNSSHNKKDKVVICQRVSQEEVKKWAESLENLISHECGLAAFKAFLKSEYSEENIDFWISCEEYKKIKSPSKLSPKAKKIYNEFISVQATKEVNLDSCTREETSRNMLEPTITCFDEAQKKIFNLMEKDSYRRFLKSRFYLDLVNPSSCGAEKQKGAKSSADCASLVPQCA
MrgX1 ag: activates human MrgX1 receptor signaling; 310,000 tested, 0.44% active; MrgX1-HEK293 cells, Fluo-4 calcium fluorescence, agonist mode; hits give high values; Q96LB2; B-score at 10 µM;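 active = calcium response B-score plate-corrected fluorescence ratio at least 3 library SD, with starting fluorescence B-score inside 5 SD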
Target sequence (Q96LB2 whole entry, looked up): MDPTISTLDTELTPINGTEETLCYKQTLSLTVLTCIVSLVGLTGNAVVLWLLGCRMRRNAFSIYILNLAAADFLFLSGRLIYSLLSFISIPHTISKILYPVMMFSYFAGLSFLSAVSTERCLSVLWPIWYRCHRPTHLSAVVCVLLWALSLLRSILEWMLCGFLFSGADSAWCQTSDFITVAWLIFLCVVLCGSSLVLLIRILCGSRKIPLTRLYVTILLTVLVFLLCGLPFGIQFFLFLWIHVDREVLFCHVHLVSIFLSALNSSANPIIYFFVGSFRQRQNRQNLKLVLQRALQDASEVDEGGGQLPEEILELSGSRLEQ
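Material: MrgX1-expressing HEK293 cells; input: 15,000 cells per well; doses: test compound given as first of three sequential additions; schedule: overnight plating before 1 h dye loading; technique: Fluo-4 NW calcium-flux fluorescence, kinetic read; evaluation: baseline-normalised fluorescence change ratio, B-scored; control set: plate-wise positive and negative controls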
MrgX1 antagonist: blocks BAM8-22 activation of human MrgX1 receptor; Q96LB2; MRGX1-HEK293 calcium flux, Fluo-4, BAM8-22 antagonism; hits give low values; B-score at 10 µM; 310,000 tested, 1.3% active;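 active = calcium-response B-score plate-corrected more than 3 library SD below zero, starting fluorescence within 5 deviations, no agonist response on first addition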;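 note: peak minus trough fluorescence over baseline after final BAM8-22 challenge near maximal dose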
MrgX1 allo act: allosterically activates human MrgX1 receptor signaling. MrgX1-HEK293, Fluo-4 calcium flux, FDSS; hits give high values. B-score at 10 µM. 310,000 tested, 0.63% active. AID 588675;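 active = plate-corrected calcium response at least 3 library SD above typical, normal starting fluorescence, not activating the receptor alone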;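 note: compound read alongside a low EC10 to EC30 dose of BAM8-22 agonist; peak minus trough fluorescence over baseline measured at the second addition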
RGS4 pot: RGS4 potentiation or activation; HEK293 M3R/inducible RGS4, carbachol calcium flux Fluo4; hits give low values; AID 463111; B-score at 10 µM; 310,000 tested, 0.92% active;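 active = B-score of the integrated calcium signal more than 4 SD below the library mean, with starting fluorescence not abnormally high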;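 note: negative B-score means reduced calcium response which marks RGS4 activation or potentiation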
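Detection: kinetic calcium fluorescence imaging with Fluo4-AM dye, 2 µM / Material: HEK293 cells with stable M3R and inducible RGS4 / Schedule: recording 10 s baseline at 1 Hz, 100 s post-agonist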
An asterisk follows results filed as active; i = inactive; x = no result given.

SMILES	RGS4 inh	MrgX1 ag	MrgX1 antagonist	MrgX1 allo act	RGS4 pot
C/C(=N\N(Cc1ccccc1)c1ccccc1)c1ccncc1	i	i	i	i	-9.2*
COc1ccc(-c2csc(NC(=O)CSc3n[nH]c(C)n3)n2)cc1	i	i	i	6.9*	i
Cc1cc(C)c2sc(N(CCCN(C)C)C(=O)c3ccc(S(=O)(=O)N4CCCc5ccccc54)cc3)nc2c1	i	i	i	i	i
NC(=O)Cn1nnc(-c2ccc(NC(=O)c3ccc(F)cc3)cc2)n1	i	i	i	i	i
CN1CCCCC1CCN1c2ccccc2Sc2ccc(S(C)=O)cc21 (stereo unspecified)	i	i	i	i	-7.3*
O=C(/C(=C(\[O-])c1ccccc1)[n+]1ccc2ccccc2c1)c1ccc([N+](=O)[O-])cc1	i	i	-5.7*	i	i
CC(C)CNC(=O)CN(c1cccc(Cl)c1)S(C)(=O)=O	i	i	i	i	i
CC(C)Cc1cc(C(=O)N2N=C(C(F)F)CC2(O)C(F)F)c2ccccc2n1 (stereo unspecified)	i	i	i	i	i
COc1c2c(cc3oc(=O)c4c5ccc(O)cc5oc4c13)OC(C)(C)CC2	i	i	i	i	i
COc1cc2nc(SCc3c(C)noc3C)n(CCC3=CCCCC3)c(=O)c2cc1OC	i	i	i	i	-8.2*
CCCCc1ccc(NC(=S)NCCN2CCOCC2)cc1	i	i	i	i	i
O=C(NC(=S)Nc1ccc(CN2CCCCC2)cc1)c1cccc(OCc2ccccc2)c1	i	i	i	i	-7.5*
Cc1cccc(C)c1-n1cccc1/C=C1/C(=N)N2C(=NC1=O)SN=C2S(C)(=O)=O	i	i	i	i	-7.9*
CC(C)c1ccc2c(c1)C(N1CCNCC1)Cc1ccc(F)cc1S2 (stereo unspecified)	i	i	i	i	-8.7*
O=C(Cn1c(-c2ccccc2)c[n+]2ccsc12)c1ccc(Br)cc1	i	i	i	i	-8.1*
COc1ccc(NC(=O)CS(=O)c2cccc(Cl)c2)cc1 (stereo unspecified)	i	i	i	i	i
Cc1ccc(Nc2ncccc2C(=O)NCc2cccs2)c(C)c1	i	i	i	i	i
CCN(CC)CCN1C(=O)c2oc3ccccc3c(=O)c2C1c1ccccc1 (stereo unspecified)	i	i	-6*	i	i
O=C(NCCN1C(=O)S/C(=C\c2ccccc2F)C1=O)C1CCN(S(=O)(=O)c2cccs2)CC1	i	i	-8.9*	i	i
Cc1ccc(/C=C2\S/C(=N/S(=O)(=O)c3cccs3)NC2=O)cc1	i	i	i	14*	i
CC(O)(C#CCN1CCOCC1)c1ccccc1 (stereo unspecified)	i	x	x	x	i
O=C(Nc1cccc(-c2csc(Nc3ccccc3)n2)c1)c1ccccc1	i	i	i	i	-7.3*
COc1ccc(S(=O)(=O)N2CCNC(=O)C2)cc1Br	i	i	i	i	i
COc1ccc(C(CC(=O)c2ccccc2)CC(=O)c2ccccc2)cc1OC	i	i	-6.7*	i	i
O=c1c2ccc(Cl)cc2nc(-c2ccc([N+](=O)[O-])cc2)n1O	i	54*	i	i	i
SMILES	RGS4 inh	MrgX1 ag	MrgX1 antagonist	MrgX1 allo act	RGS4 pot
CCCCCCn1nc(C(=O)OCC(=O)c2c(N)n(C)c(=O)n(C)c2=O)c2ccccc2c1=O	i	i	i	i	-8.7*
CCOC(=O)c1c(C)nc2c(c1-c1cc(OC)ccc1OC)C(=O)c1ccccc1-2	i	i	i	i	i
CC1=CC(=Nc2c(C)n(C)n(-c3ccccc3)c2=O)C=C(C)C1=O	i	i	i	i	i
COc1ccc(NC(=O)CS(=O)(=O)c2cn(CC(=O)N3CCCC3)c3ccccc23)c(OC)c1	i	i	i	i	i
CC1CN(C(=O)c2ccc(NS(=O)(=O)c3ccc(F)c(F)c3)cc2)CC(C)O1 (stereo unspecified)	i	i	i	i	i
Cc1ccc(C(=O)N(Nc2nc3ccccc3s2)C(=O)c2ccc(C)cc2)cc1	i	i	i	i	i
CCc1ccc(OCC(=O)N2CC(C(N)=O)Oc3ccccc32)cc1 (stereo unspecified)	i	i	i	i	i
O=C(CCCCCN1C(=O)[C@@H]2Cc3ccccc3CN2C1=O)Nc1cccc(F)c1	i	i	i	i	-7.5*
Nn1c(Cc2cccc3ccccc23)nnc1SCc1c(F)cccc1Cl	i	i	i	i	i
COc1ccc(C(=O)/C=C/c2cccc(OCc3ccccc3)c2)cc1CSCC(=O)O	i	30*	i	i	i
C=C(C)CNC(=S)N/N=C(\C)c1ccc(Cl)s1	i	i	-6.1*	i	i
CCOC(=O)COc1ccc(S(=O)(=O)Nc2ccc3c(c2)OCO3)cc1	i	i	i	i	-8.5*
Cc1ccc(N=Cc2c(O)c3ccccc3oc2=O)cc1F	i	i	i	i	i
CCOc1ccc(-c2[nH]ncc2-c2csc(C)n2)c(O)c1	i	i	i	i	i
O=Cc1c(N2CCC3(CC2)OCCO3)nc2ccccn2c1=O	i	i	i	i	i
CCOc1ccc(NC2OCC(O)C(O)C2O)c([N+](=O)[O-])c1 (stereo unspecified)	i	i	-5.1*	i	i
O=C(Nc1ccccc1C(=O)O)c1cccc(S(=O)(=O)Nc2ccc(Br)cc2)c1	i	i	i	i	i
COc1cc(C2C(C#N)=C(N)N(c3cccnc3)C3=C2C(=O)CC(C)(C)C3)ccc1O (stereo unspecified)	i	i	i	i	i
Cc1nnc(NC(=O)CN2CCN(Cc3ccccc3)CC2)s1	i	i	i	i	i
Cc1cc(Nc2ccc3c(c2)OCCO3)c2cc(Cl)ccc2n1	i	i	i	i	i
Cc1ccccc1N(C(=O)c1csnn1)C(C(=O)NC1CCCC1)c1ccncc1 (stereo unspecified)	i	i	i	i	i
CCCCn1c(N)c(N(CCOC)C(=O)COC(=O)C(C)(C)Oc2ccc(Cl)cc2)c(=O)[nH]c1=O	i	i	i	i	i
Cc1ccc(-n2c(C)cc(/C=C3\NC(=O)NC3=O)c2C)c(C)c1	i	i	i	i	-7.6*
NC(=O)CSc1nnc(NC(=O)c2ccc(S(=O)(=O)N3CCCCC3)cc2)s1	i	i	i	i	i
CCCCOc1ccc(CSC2=NCCN2)cc1[N+](=O)[O-]	i	28*	i	i	i
Nc1ccc(C23CC4CC(CC(CO)(C4)C2)C3)cc1	i	i	i	i	i
COc1cccc(CNc2ccc(F)c([N+](=O)[O-])c2)c1O	i	i	i	18*	i
C#CCOCCOCCOCCNc1nc(N2CCN(C(=O)CCCCCCCCCCNC(=O)[C@H](CCCCN)n3cc(C[C@@H](C)CC)nn3)CC2)nc(N2CCN(C(=O)CCCCCCCCCCNC(=O)[C@H](CCCN=C(N)N)n3cc(C[C@@H](C)CC)nn3)CC2)n1	x	35*	i	i	x

Screening results: PubChem BioAssay, Johns Hopkins Ion Channel Center
